Test results reported in ChEMBL document CHEMBL4396895, “Identification and Optimization of Novel Cathepsin C Inhibitors Derived from EGFR Inhibitors” (J Med Chem, 2019).
Calls of active or inactive are those of the source. No cut-off for these calls is given here.

What was measured:
Mus musculus [1] = assay: Protection against C57BL/6 mouse model of caerulein-induced acute pancreatitis assessed as reduction in CatC activity at 20 mg/kg, po pretreated twice daily for 6 days followed by caerulein-challenge at 1 hr interval for 8 hrs and measured 1 hr post-last caerulein-challenge
Mus musculus [2] = assay: Protection against C57BL/6 mouse model of caerulein-induced acute pancreatitis at 20 mg/kg, po pretreated twice daily for 6 days followed by caerulein-challenge at 1 hr interval for 8 hrs and measured 1 hr post-last caerulein-challenge by H and E staining-based histological analysis
[3] = Intrinsic clearance in mouse liver microsomes assessed per mg protein measured after 60 mins in presence of NADPH by LC-MS/MS analysis; assay type: ADME, Microsome; conditions: read-out: CLH
[4] = Intrinsic clearance in human liver microsomes assessed per mg protein measured after 60 mins in presence of NADPH by LC-MS/MS analysis; assay type: ADME, Microsome; conditions: read-out: CLH
[5] = Intrinsic clearance in rat liver microsomes assessed per mg protein measured after 60 mins in presence of NADPH by LC-MS/MS analysis; assay type: ADME, Microsome; conditions: read-out: CLH
Dipeptidyl peptidase 1 [6] = target: T1, Dipeptidyl peptidase 1 (Homo sapiens, UniProt P53634); assay: Inhibition of CatL-activated recombinant human C-terminal His10-tagged cathepsin C (25 to 463 residues) expressed in mouse myeloma cells using Gly-Phe-AFC as substrate preincubated for 3 hrs followed by substrate addition and measured after 60 mins; assay type: cell-free
In short: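 Activated rhCatC was diluted to 4.4 nM in 25 mM MES, 50 mM NaCl, 5 mM DTT, 0.01% Triton X-100, pH 6.0. It was preincubated with compound (added in 10% DMSO) for 3 h at RT. Gly-Phe-AFC was then added to 100 μM final and read as fluorescence after 60 min. IC50 came from a sigmoidal nonlinear fit; values are means of at least two experiments.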

Dipeptidyl peptidase 1 [7] = target: T1, Dipeptidyl peptidase 1; assay: Inhibition of cathepsin C in human U937 cells using H-Gly-Phe-AFC as substrate preincubated for 4 hrs followed by substrate addition and measured after 60 mins; assay type: cell-based
In short: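 THP1 or U937 cells, grown in RPMI 1640 with 10% FBS, were seeded at 1.0 × 10^6/mL. They were preincubated with threefold serial dilutions of compound for 4 h at 37 °C. H-Gly-Phe-AFC was then added from a 100 μM solution and fluorescence was read after 60 min at 37 °C. Values are means of at least two experiments.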

[8] = target: T2, Epidermal growth factor receptor (Homo sapiens, UniProt P00533); assay: Inhibition of EGFR (unknown origin) up to 10 uM using biotin-labelled peptide as substrate preincubated for 2 hrs followed by substrate addition and measured after 30 mins by HTRF FRET assay
In short: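 EGFR WT was used at 0.1 nM final in 50 mM HEPES pH 7.0, 0.02% NaN3, 0.01% BSA, 0.1 mM orthovanadate, 10 mM MgCl2, 2.5 mM DTT, 6.25 nM SEB. It was preincubated with compound for 2 h. Biotin-peptide (1.4 μM) and ATP (20 μM) were then added for 30 min at RT. Read-out was HTRF/TR-FRET (Ex 320, Em 615/665 nm) with a sigmoidal curve fit.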

[9] = target: T2, Epidermal growth factor receptor; assay: Inhibition of EGFR (unknown origin) using biotin-labelled peptide as substrate preincubated for 2 hrs followed by substrate addition and measured after 30 mins by HTRF FRET assay

With `N#Cc1ccc(-c2ccc(C[C@@H](C#N)NC(=O)C3(N)CCOCC3)cc2)cc1` the Activity (Mus musculus [1]) was “Active” and the Activity (Mus musculus [2]) was “Active”.
`C=CC(=O)Nc1cccc(Oc2nc(Nc3ccc(N4CCN(C)CC4)cc3OC)ccc2Cl)c1` showed a microsomal CLint [3] of 26.3 µL/min/mg, a microsomal CLint [4] of 5.4 µL/min/mg and a microsomal CLint [5] of 39.7 µL/min/mg. The IC50 (Dipeptidyl peptidase 1 [6]) was 810 nM, the IC50 (Dipeptidyl peptidase 1 [7]) was 537 to 538 nM and the inhibition [8] was “inactive”. The IC50 [9] was greater than 10000 nM.
